Reference: ChEMBL document CHEMBL1137361, “WB4101-related compounds: new, subtype-selective alpha1-adrenoreceptor antagonists (or inverse agonists?)” (J Med Chem, 2006)

Tests used:
Cavia porcellus [1] = species: Cavia porcellus; assay: Inverse agonist effect on calcium-induced increase in resting tension of calcium-depleted guinea pig thoracic aorta at 10 nM; format: functional
Summary of the method: (§1)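 Guinea pig thoracic aorta was calcium-depleted and preincubated with antagonist, then challenged with Ca2+. The Ca2+-induced increase in resting tone was compared with the increase after the same Ca2+ challenge in the absence of antagonist.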

[2] = molecular target: T1, Alpha-1A adrenergic receptor (Rattus norvegicus, UniProt P43140); assay: Activity at adrenergic alpha 1A receptor assessed as antagonsim of noradrenaline-induced contraction of […]; format: functional, tissue-based, Sprague-Dawley; conditions: read-out: pA2 (converted)
T1 sequence (P43140 whole entry): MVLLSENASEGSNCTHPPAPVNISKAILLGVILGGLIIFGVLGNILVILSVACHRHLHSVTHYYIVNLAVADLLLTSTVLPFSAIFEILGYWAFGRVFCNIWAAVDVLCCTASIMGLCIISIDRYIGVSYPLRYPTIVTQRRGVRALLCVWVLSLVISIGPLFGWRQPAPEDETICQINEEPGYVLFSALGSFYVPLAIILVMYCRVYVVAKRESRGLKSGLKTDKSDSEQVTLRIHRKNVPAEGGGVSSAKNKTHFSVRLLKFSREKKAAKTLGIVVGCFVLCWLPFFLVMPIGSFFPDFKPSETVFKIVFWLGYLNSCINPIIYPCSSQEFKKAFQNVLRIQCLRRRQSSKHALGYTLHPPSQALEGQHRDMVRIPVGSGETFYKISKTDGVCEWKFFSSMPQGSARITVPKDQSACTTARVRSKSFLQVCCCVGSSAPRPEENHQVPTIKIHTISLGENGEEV
Summary of the method: (§2)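 Rat vas deferens, prostatic portion. Contraction was induced with (-)-noradrenaline, and blocking activity was measured as antagonism of that contraction.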

[3] = molecular target: T2, Alpha-2A adrenergic receptor (Rattus norvegicus, UniProt P22909); assay: Activity at adrenergic alpha 2A receptor assessed as antagonism on clonidine-inhibited twitch responses of field-stimulated Sprague-Dawley rat vas deferens; conditions: read-out: pA2 (converted)
T2 sequence (P22909 whole entry): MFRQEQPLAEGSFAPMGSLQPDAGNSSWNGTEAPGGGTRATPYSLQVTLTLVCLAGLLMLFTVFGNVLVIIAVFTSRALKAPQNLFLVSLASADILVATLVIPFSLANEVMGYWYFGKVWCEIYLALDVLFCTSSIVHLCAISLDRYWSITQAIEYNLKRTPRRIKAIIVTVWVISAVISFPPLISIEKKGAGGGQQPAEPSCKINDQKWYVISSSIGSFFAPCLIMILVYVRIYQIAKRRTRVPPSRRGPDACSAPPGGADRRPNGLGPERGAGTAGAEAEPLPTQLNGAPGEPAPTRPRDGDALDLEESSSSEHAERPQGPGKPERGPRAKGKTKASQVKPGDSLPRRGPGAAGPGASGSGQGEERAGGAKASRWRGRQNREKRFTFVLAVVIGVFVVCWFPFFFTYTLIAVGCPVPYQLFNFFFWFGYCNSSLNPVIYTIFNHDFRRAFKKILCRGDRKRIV

[4] = Selectivity for 5HT1A receptor in rat hippocampus over human adrenergic alpha 1A receptor; format: tissue-based
[5] = molecular target: Adrenergic receptors; alpha-1 A & B (Homo sapiens) (UniProt P35348+P35368); assay: Selectivity for human adrenergic alpha 1B receptor over human adrenergic alpha 1A receptor; format: protein assay
[6] = molecular target: T3, 5-hydroxytryptamine receptor 1A (Rattus norvegicus, UniProt P19327); assay: Displacement of [3H]8-OH-DPAT from 5-HT1A receptor in rat hippocampus; format: tissue-based
T3 sequence (P19327 whole entry): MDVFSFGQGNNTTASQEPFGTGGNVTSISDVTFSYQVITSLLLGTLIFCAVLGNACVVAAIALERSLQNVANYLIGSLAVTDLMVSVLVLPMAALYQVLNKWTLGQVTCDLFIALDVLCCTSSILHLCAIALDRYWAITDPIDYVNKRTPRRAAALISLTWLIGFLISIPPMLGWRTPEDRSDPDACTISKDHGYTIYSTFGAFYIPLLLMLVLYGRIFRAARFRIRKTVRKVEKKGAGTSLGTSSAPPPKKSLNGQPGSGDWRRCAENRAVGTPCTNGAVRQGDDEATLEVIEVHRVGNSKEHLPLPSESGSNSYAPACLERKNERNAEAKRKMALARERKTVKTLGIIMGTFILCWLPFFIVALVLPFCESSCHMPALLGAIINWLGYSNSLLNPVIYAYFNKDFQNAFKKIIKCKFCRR
Summary of the method: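 Radioligand binding with [3H]-8-OH-DPAT in membrane preparations from rat hippocampus. Affinity is expressed as pKi.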

[7] = molecular target: Alpha adrenergic receptor (1a and 1d) (Homo sapiens) (UniProt P35348+P25100); assay: Selectivity for human adrenergic alpha 1A receptor over human adrenergic alpha 1D receptor
[8] = molecular target: T4, Alpha-1B adrenergic receptor (Homo sapiens, UniProt P35368); assay: Displacement of [3H]prazosin from cloned human adrenergic alpha 1B receptor expressed in CHO cells; format: cell-based
T4 sequence (P35368 whole entry): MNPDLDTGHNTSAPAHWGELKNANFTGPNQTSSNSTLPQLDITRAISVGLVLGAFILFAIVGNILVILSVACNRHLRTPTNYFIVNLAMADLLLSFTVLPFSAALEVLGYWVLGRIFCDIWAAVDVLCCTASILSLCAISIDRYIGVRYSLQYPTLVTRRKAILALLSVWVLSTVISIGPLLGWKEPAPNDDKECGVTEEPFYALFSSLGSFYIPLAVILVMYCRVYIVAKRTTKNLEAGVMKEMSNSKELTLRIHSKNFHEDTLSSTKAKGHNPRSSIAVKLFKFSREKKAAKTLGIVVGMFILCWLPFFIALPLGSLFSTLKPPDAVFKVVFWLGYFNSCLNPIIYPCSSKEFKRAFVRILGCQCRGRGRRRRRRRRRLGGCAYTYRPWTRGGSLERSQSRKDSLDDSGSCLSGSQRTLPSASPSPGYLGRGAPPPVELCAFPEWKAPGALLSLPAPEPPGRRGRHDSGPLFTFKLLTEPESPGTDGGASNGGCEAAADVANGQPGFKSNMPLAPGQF
Summary of the method: (§3)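 Radioligand binding with [3H]prazosin as the label. Membranes came from CHO cells expressing the cloned human receptor. Affinity is expressed as pKi.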

[9] = molecular target: T5, Alpha-1A adrenergic receptor (Homo sapiens, UniProt P35348); assay: Displacement of [3H]prazosin from cloned human adrenergic alpha 1A receptor expressed in CHO cells; format: cell-based; summary of the method: as §3
T5 sequence (P35348 whole entry): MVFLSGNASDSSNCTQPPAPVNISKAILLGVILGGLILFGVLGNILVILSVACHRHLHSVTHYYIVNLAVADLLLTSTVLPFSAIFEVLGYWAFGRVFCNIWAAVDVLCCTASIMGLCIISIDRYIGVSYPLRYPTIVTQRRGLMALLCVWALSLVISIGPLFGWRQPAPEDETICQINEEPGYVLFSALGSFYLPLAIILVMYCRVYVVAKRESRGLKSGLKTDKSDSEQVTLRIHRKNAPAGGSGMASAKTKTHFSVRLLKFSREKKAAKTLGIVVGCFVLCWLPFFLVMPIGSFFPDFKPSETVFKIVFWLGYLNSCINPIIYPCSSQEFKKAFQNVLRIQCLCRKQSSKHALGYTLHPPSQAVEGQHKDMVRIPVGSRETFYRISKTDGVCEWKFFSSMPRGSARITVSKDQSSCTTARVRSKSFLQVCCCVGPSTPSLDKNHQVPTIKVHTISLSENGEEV

[10] = molecular target: T6, Alpha-1D adrenergic receptor (Homo sapiens, UniProt P25100); assay: Displacement of [3H]prazosin from cloned human adrenergic alpha 1D receptor expressed in CHO cells; format: cell-based; summary of the method: as §3
T6 sequence (P25100 whole entry): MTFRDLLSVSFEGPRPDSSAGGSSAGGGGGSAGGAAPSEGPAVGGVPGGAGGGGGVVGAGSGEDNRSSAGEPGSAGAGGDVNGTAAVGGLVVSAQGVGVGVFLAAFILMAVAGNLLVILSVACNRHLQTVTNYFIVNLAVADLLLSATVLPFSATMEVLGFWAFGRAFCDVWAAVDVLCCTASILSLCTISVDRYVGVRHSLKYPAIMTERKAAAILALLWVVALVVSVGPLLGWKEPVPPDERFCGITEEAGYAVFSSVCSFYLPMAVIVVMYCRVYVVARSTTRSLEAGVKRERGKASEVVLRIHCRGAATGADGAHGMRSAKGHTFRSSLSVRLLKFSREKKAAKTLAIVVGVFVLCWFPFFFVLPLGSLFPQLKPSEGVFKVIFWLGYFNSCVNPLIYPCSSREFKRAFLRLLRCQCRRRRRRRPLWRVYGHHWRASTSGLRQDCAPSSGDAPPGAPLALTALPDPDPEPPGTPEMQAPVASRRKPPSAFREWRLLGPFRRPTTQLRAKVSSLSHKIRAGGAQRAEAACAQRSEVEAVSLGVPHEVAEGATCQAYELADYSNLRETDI

[11] = molecular target: T7, Alpha-1D adrenergic receptor (Rattus norvegicus, UniProt P23944); assay: Activity at adrenergic alpha 1D receptor assessed as antagonism on noradrenaline-induced contraction of Sprague-Dawley rat thoracic aorta; format: functional, tissue-based; conditions: read-out: pA2 (converted)
T7 sequence (P23944 whole entry): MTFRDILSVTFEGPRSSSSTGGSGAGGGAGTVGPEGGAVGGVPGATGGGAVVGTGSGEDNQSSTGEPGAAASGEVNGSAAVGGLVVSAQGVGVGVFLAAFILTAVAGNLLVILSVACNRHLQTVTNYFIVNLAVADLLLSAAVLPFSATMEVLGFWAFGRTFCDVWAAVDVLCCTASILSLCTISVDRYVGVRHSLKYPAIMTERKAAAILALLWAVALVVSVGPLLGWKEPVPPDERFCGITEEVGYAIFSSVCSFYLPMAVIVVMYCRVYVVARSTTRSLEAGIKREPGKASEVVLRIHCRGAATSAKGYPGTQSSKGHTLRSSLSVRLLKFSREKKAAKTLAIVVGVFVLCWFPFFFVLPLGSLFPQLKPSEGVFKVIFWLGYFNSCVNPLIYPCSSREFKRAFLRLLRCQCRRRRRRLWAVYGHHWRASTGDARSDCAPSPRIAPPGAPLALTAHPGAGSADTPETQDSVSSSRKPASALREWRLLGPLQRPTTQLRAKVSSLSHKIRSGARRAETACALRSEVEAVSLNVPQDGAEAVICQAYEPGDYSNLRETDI
Summary of the method: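 Rat thoracic aorta contracted with (-)-noradrenaline. Blocking activity was measured as antagonism of the contraction.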

[12] = molecular target: T1, Alpha-1A adrenergic receptor; assay: Activity at adrenergic alpha 1A receptor assessed as antagonism of noradrenaline-induced contraction of Sprague-Dawley rat vas deferens; format: functional, tissue-based; conditions: read-out: pA2 (converted); summary of the method: as §2
Cavia porcellus [13] = species: Cavia porcellus; assay: Inverse agonist effect on calcium-induced increase in resting tension of calcium-depleted guinea pig thoracic aorta at 100 nM; format: functional; summary of the method: as §1

Selectivity ratio [4]	Selectivity ratio [5]	Ki [6] [nM]	Selectivity ratio [7]	Ki [8] [nM]	Ki [9] [nM]	Ki [10] [nM]	SMILES	Activity (Cavia porcellus [1]) [%]	Kb [2] [nM]	Kb [3] [nM]	Kb [11] [nM]	Kb [12] [nM]	Activity (Cavia porcellus [13]) [%]
							COc1cccc(OC)c1OCCNCC1COc2ccccc2O1 (stereo not given)	25	0.661	257			
5	4	501	2	398	100	204	COc1cccc(OC)c1OCCNC[C@@H]1COc2cc3c(cc2O1)CCCC3						
22.4	3.8	363	3.3	61.7	16.2	53.7	COc1ccc(-c2ccccc2)cc1OCCNC[C@@H]1COc2ccccc2O1						
8.3	16.2	77.6	3.1	151	9.33	28.8	COc1cccc(-c2ccccc2)c1OCCNC[C@@H]1COc2ccccc2O1						
11.2	1.7	3630	3	550	324	955	COc1ccc2ccccc2c1OCCNC[C@@H]1COc2cc3c(cc2O1)CCCC3						
11.5	4.3	132	1.3	49	11.5	15.8	COc1ccc2c(c1OCCNC[C@@H]1COc3ccccc3O1)CCCC2						
9.8	4.2	1000	2.9	427	102	295	COc1cccc(OC)c1OCCNC[C@@H]1COc2cc3ccccc3cc2O1						
3.7	2.3	871	1.5	550	234	363	COc1cc(-c2ccccc2)ccc1OCCNC[C@@H]1COc2ccccc2O1						

SMILES	Selectivity ratio [4]	Selectivity ratio [5]	Ki [6] [nM]	Selectivity ratio [7]	Ki [8] [nM]	Ki [9] [nM]	Ki [10] [nM]	Activity (Cavia porcellus [1]) [%]	Kb [2] [nM]	Kb [3] [nM]	Kb [11] [nM]	Kb [12] [nM]	Activity (Cavia porcellus [13]) [%]
COc1cccc(OC)c1OCCNC[C@@H]1COc2ccccc2O1			40.7			11.2			20	457	22.4	16.2	
COc1cccc(OC)c1OCCNC[C@H]1COc2ccccc2O1.Cl			2.45			0.407		10	0.324	120	0.631		27
